pEC50: −log10 of the molar value. Active and inactive are the calls of the source. The calls are words filed in the database; no cut-off is given here.

Six compounds from ChEMBL document CHEMBL4011621, “A Novel Series of Highly Potent Small Molecule Inhibitors of Rhinovirus Replication” (J Med Chem, 2017) can be followed below.

Series [1] concerns rhinovirus A16. The experiment in a line: Antiviral activity against Human rhinovirus A16 infected in human H1HeLa cells assessed as protection against virus induced cytopathic effect after 3 days by MTT assay. Format: functional, cell-based. To be noted: Rhinovirus A, H1-HeLa, 72 h. In outline:
(§1)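 CPE-reduction assay in H1HeLa cells plated 2 d before. Equal volumes of virus and compound were added and held at 33 °C for 3 d under CO2. Supernatant was removed, then MTT was added for 1 h at 37 °C. Formazan was dissolved and read at 540 nm against a 690 nm reference. Survival was scaled between uninfected untreated wells (100%) and virus-only wells (0%); mean ± SD, three experiments.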
(Cytopathic effects are the visible damage that an infection or toxin causes in cultured cells.)

In series [2] the test system is rhinovirus B14. The experiment in a line: Antiviral activity against Human rhinovirus B14 infected in H1HeLa cells assessed as decrease in viral dsRNA at 6 times EC50 treated every 1 hr for 6 hrs after infection by DAPI staining based immunofluorescence assay. It counts as functional, cell-based. In outline:
(§2)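 Cells were infected with hRV type 14 or type 16 at MOI 1. Compound was given 1 h before infection, at infection (0 h), or at later hourly time points. At 9 h post-infection, cells were fixed in ice-cold methanol–acetone 3:1 and stained with anti-dsRNA antibody (J2), an Alexa Fluor 488 anti-mouse secondary and DAPI, then imaged. Infected-cell count over total nuclei was expressed as % of untreated virus control; mean ± SD, three experiments.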

Series [3] relates to rhinovirus B14. As to the kind of experiment: Antiviral activity against Human rhinovirus B14 infected in H1HeLa cells assessed as decrease in viral dsRNA at 6 times EC50 treated every 1 hr for 9 hrs after infection by DAPI staining based immunofluorescence assay. It counts as functional, cell-based. In outline: as §2
Series [4] has as its system rhinovirus B14. The experiment in a line: Antiviral activity against Human rhinovirus B14 infected in human H1HeLa cells assessed as protection against virus induced cytopathic effect after 3 days by MTT assay. It counts as functional, cell-based. To be noted: Rhinovirus B, H1-HeLa, 72 h.
Another series deals with rhinovirus A21. The experiment in a line: Antiviral activity against Human rhinovirus A21 infected in human H1HeLa cells assessed as protection against virus induced cytopathic effect after 3 days by MTT assay. It counts as functional, cell-based. To be noted: Rhinovirus A, H1-HeLa, 72 h. In outline: as §1
Series [5] is described as follows: Cytotoxicity against human H1HeLa cells assessed as decrease in cell viability after 3 days by MTT assay. It counts as cell-based, H1-HeLa. On the technique in general: Formazan colour is commonly taken as a measure of viable cells.
Series [6] in a line: Antiviral activity against Human rhinovirus A71 infected in human H1HeLa cells assessed as protection against virus induced cytopathic effect after 3 days by MTT assay. To be noted: Rhinovirus A, H1-HeLa, 72 h. Format: functional, cell-based. In outline:
as §1

The nature of series [7]: Selectivity index, ratio of CC50 for human H1HeLa cells to EC50 for Human rhinovirus B14 infected in human H1HeLa cells. Format: toxicity, cell-based. As to conditions: read-out: Ratio CC50/EC50. In outline: (§3)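 H1HeLa cells plated 2 d ahead; virus plus compound (equal volumes) incubated 33 °C, 3 d, CO2. MTT 1 h at 37 °C, A540/A690. Survival scaled between uninfected untreated (100%) and virus-only (0%) wells to give EC50. CC50 = 50% cell death by MTT in H1HeLa. SI = CC50/EC50; at least three independent experiments.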

The nature of series [8]: Selectivity index, ratio of CC50 for human H1HeLa cells to EC50 for Human rhinovirus A21 infected in human H1HeLa cells. It counts as toxicity, cell-based. As to conditions: read-out: Ratio CC50/EC50. In outline:
as §3

Series [9] can be described thus: Selectivity index, ratio of CC50 for human H1HeLa cells to EC50 for Human rhinovirus A71 infected in human H1HeLa cells. Format: toxicity, cell-based. To be noted: read-out: Ratio CC50/EC50. In outline:
as §3

For the next series, the system named is Poliovirus 3. The experiment in a line: Antiviral activity against Human poliovirus 3 infected in human HeLa cells assessed as protection against virus induced cytopathic effect after 2 days by MTT assay. It counts as functional, cell-based. As to conditions: Enterovirus C, 48 h. In outline: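 HeLa cells; MTT-based CPE reduction. Virus and compound added in equal volumes, incubated 37 °C for 2 d in CO2. Supernatant removed, MTT 1 h at 37 °C, formazan dissolved, absorbance 540 nm (690 nm reference). Uninfected untreated wells = 100% survival, virus-only = 0%. EC50 = 50% inhibition; means ± SD, three experiments.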

Series [10] in a line: Cytotoxicity aganist human HeLa cells assessed as decrease in cell viability after 2 days by MTT assay. It counts as cell-based.
Series [11] in a line: Selectivity index, ratio of CC50 for human HeLa cells to EC50 for human poliovirus 3 infected in human HeLa cells. Format: toxicity, cell-based. As to conditions: read-out: Ratio CC50/EC50. In outline: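 SI = CC50/EC50 in HeLa cells. CC50 = 50% cell death by MTT. EC50 = 50% inhibition of PV3 CPE by MTT after 2 d at 37 °C, survival scaled to uninfected (100%) and virus-only (0%) wells. At least three independent experiments.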

The subject of series [12] is rhinovirus B14. As to the kind of experiment: Antiviral activity against Human rhinovirus B14 infected in H1HeLa cells assessed as decrease in viral dsRNA at 6 times EC50 treated 1 hr prior to infection by DAPI staining based immunofluorescence assay. It counts as functional, cell-based. In outline: as §2
The test system of series [13] is rhinovirus B14. As to the kind of experiment: Antiviral activity against Human rhinovirus B14 infected in H1HeLa cells assessed as decrease in viral dsRNA at 6 times EC50 treated simultaneously with infection by DAPI staining based immunofluorescence assay. It counts as functional, cell-based. In outline:
as §2

For series [14], the system named is rhinovirus A16. The experiment in a line: Antiviral activity against Human rhinovirus A16 infected in H1HeLa cells assessed as decrease in viral dsRNA at 6 times EC50 treated 1 hr prior to infection by DAPI staining based immunofluorescence assay. It counts as functional, cell-based. In outline: as §2
Series [15] relates to rhinovirus A16. The experiment in a line: Antiviral activity against Human rhinovirus A16 infected in H1HeLa cells assessed as decrease in viral dsRNA at 6 times EC50 treated simultaneously with infection by DAPI staining based immunofluorescence assay. It counts as functional, cell-based. In outline:
as §2

The test system of series [16] is rhinovirus A16. The experiment in a line: Antiviral activity against Human rhinovirus A16 infected in H1HeLa cells assessed as decrease in viral dsRNA at 6 times EC50 treated every 1 hr for 9 hrs after infection by DAPI staining based immunofluorescence assay. It counts as functional, cell-based. In outline:
as §2

For series [17], the system named is rhinovirus B14. As to the kind of experiment: Antiviral activity against Human rhinovirus B14 harboring VP1 A150V/E276K double mutant infected in human HeLa Rh cells assessed as protection against virus induced cytopathic effect after 3 days by MTT assay. Format: functional, cell-based.
Series [18] deals with rhinovirus B14. As to the kind of experiment: Antiviral activity against Human rhinovirus B14 harboring VP1 C199Y mutant infected in human HeLa Rh cells assessed as protection against virus induced cytopathic effect after 3 days by MTT assay. Format: functional, cell-based.
Series [19] is described as follows: Cytotoxicity against human HeLa Rh cells assessed as decrease in cell viability after 3 days by MTT assay. It counts as cell-based.

For orientation: pEC50 means the EC50 on a negative log10 scale, so that one unit is a factor of ten. Turning to `CCOC(=O)/C=C/[C@H](C[C@@H]1CCNC1=O)NC(=O)[C@@H](CC(=O)[C@@H](NC(=O)c1cc(C)on1)C(C)C)Cc1ccc(F)cc1` [RUPINTRIVIR], in the series on rhinovirus A16 [1], the pEC50 was 7.52. Besides, the result in the series with rhinovirus B14 [2] was Active.

The term CC50 denotes the concentration giving 50% cytotoxicity. `CNC(=O)c1cc(Oc2ccc3c(C)c(C(=O)OC(C)C)sc3c2)ccn1`: the outcome with rhinovirus B14 [3] and in the series with rhinovirus A16 [16] was inactive. The negative-log EC50 (pEC50) was 7.08 to 7.15 in the series on rhinovirus B14 [4]; 7.11 in the series with rhinovirus A21; 7.82 in series [6]; 7.20 in the series on Poliovirus 3; 6.64 with rhinovirus A16 [1]; 6.58 with rhinovirus B14 [17]. Further, in the series on rhinovirus B14 [18], the negative logarithm of the EC50 (pEC50) is 5.62. For the same compound, the half-maximal cytotoxic concentration (CC50) at 72 h in series [5] was 18100 nM; in [19], above 3000 nM. In addition, the selectivity ratio in [7] came to 220; in series [8], 230; in series [9] it was 1200; in series [11], 150. In series [10], the CC50 at 48 h was determined as 9600 nM. Also, the result with rhinovirus B14 [12], with rhinovirus B14 [13], with rhinovirus A16 [14] and in the series with rhinovirus A16 [15] was Active.

With `C#CC[C@@H](C(=O)N[C@H](/C=C/C(=O)OCC)C[C@@H]1CCNC1=O)n1cccc(NC(=O)c2cc(C)on2)c1=O` [IMOCITRELVIR], the pEC50 in the series with rhinovirus B14 [4] was 7.35; in the series with rhinovirus B14 [17], 7.31; with rhinovirus B14 [18], 7.25. For the same compound, the CC50 at 72 h in series [19] is above 3000 nM.

For the compound `Cc1cc(CCCOc2c(C)cc(-c3noc(C(F)(F)F)n3)cc2C)on1` [PLECONARIL], the outcome in the series on rhinovirus B14 [3] was inactive. Moreover, the pEC50 in the series on rhinovirus B14 [4] is 7.04 to 7.12; in the series on rhinovirus A21, 7.14; in series [6], 8.03; in the series with Poliovirus 3, 5.85; in the series with rhinovirus A16 [1], 6.46; in the series on rhinovirus B14 [17], 5.83. Also, the negative-log EC50 (pEC50) in the series on rhinovirus B14 [18] is 5.64. For the same compound, the CC50 at 72 h is 19700 nM in [5] and above 10000 nM in series [19]. For the same compound, the selectivity ratio was determined as 210 in [7], 270 in series [8], 2100 in series [9] and 19 in series [11]. For the same compound, the 50% cytotoxic concentration (CC50) at 48 h in [10] worked out at 25900 nM. Moreover, the result in the series with rhinovirus B14 [12], in the series on rhinovirus B14 [13], in the series on rhinovirus A16 [14] and with rhinovirus A16 [15] was Active.

In the case of `CCOC(=O)c1ccc2ccc(Oc3ccnc(C(=O)NC)c3)cc2n1`, the negative-log EC50 (pEC50) was 4.25 in the series with rhinovirus B14 [4], 4.35 in the series with rhinovirus A21, 5.89 in series [6] and 5.72 with Poliovirus 3. Moreover, the CC50 at 72 h in series [5] is above 100000 nM. For the same compound, the selectivity ratio in series [7] is above 1.8; in [8], above 2.3; in [9], above 77; in series [11], above 53. Moreover, the CC50 at 48 h in series [10] is above 100000 nM.

Turning to `CCOc1noc2cc(OCCC3CCN(c4ccc(C)nn4)CC3)ccc12` [VAPENDAVIR], the half-maximal cytotoxic concentration (CC50) at 72 h in series [19] is 721000 nM.
